In ChEMBL document CHEMBL4706564 (Eur J Med Chem, 2020):

Experiments:
Ebolavirus = assay: Antiviral activity against VSV-G pseudotyped EBOV infected in human HeLa cells; type: functional, organism-based; settings: Orthoebolavirus
Marburgvirus [1] = assay: Antiviral activity against VSV-G pseudotyped MARV infected in human HeLa cells; type: functional, organism-based; settings: Orthomarburgvirus
Influenza A virus = assay: Antiviral activity against Influenza A virus (H1N1); type: functional, organism-based
[2] = (§1) Cytotoxicity against human HEK293T cells incubated for 48 hrs by MTT assay; type: cell-based, HEK-293T; settings: HEK293T cells
Outline: (§2)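 HEK293T cells at 10⁵ cells/ml were added to two-fold compound dilutions in 10% DMEM and incubated 48 h at 37 °C, 5% CO2. MTT (5 mg/ml stock in PBS, 1/10 volume) was added for 2 h, and formazan was dissolved in DMSO before reading optical density. Each concentration was run in triplicate. CC50 was the concentration giving 50% cell death, or halving OD versus control.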

Zaire ebolavirus = assay: Antiviral activity against Zaire ebolavirus infected in African green monkey Vero cells assessed as inhibition of viral infection by measuring […] incubated for 10 days by neutral red dye based colorimetric analysis; type: functional, organism-based
cells [3] = type: cell-based, Ebolavirus, HEK293T; settings: Orthoebolavirus, Mayinga, HEK-293T
cells [4] = type: cell-based, HEK293T; settings: Vesicular stomatitis virus, HEK-293T
[5] = (§3) Cytotoxicity against African green monkey Vero cells assessed as reduction in cell survival incubated for 10 days by neutral red dye based colorimetric analysis; settings: chlorocebus sabaeus, Vero cells; time 10 day
Outline: (§4)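 Confluent Vero monolayers received six concentrations from 3-fold serial dilutions in DMEM of DMSO-dissolved compound, plus medium without virus. After 10 days at 37 °C, 5% CO2, cells were stained with neutral red and read at 490 nm. CC50 came from a 4-parameter fit, with at least 3 analyses per compound.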

Marburgvirus [6] = assay: Antiviral activity against MARV Popp infected in African green monkey Vero cells assessed as inhibition of viral infection by measuring reduction in virus-induced cytotoxicity incubated for 10 days by neutral red dye based colorimetric analysis; type: functional, organism-based
in vitro = settings: human, HEK293T cells
HEK-293T = assay: as §1; type: cell-based; settings: hek-293t, 48 h; outline: as §2
Vero = assay: as §3; settings: chlorocebus sabaeus, vero, 240 h; time 10 day; outline: as §4

| Structure (SMILES) | CC50 at 48 h [2] [µM] | IC50 (cells [3]) [µM] | IC50 (cells [4]) [µM] | selectivity ratio (in vitro) | further results |
| --- | --- | --- | --- | --- | --- |
| N#Cc1c(NCCN)nc(-c2ccccc2)c2c1CCCC2 | – | – | – | – | IC50 (Ebolavirus): 24.4 µM; IC50 (Marburgvirus [1]): 6.2 µM |
| O=[N+]([O-])c1cc(S(=O)(=O)NCCN2CCOCC2)ccc1Sc1nnnn1-c1ccccc1 | – | – | – | – | IC50 (Ebolavirus): 1.9 µM; IC50 (Marburgvirus [1]): 12.9 µM |
| CC1(C)[C@@H]2CC[C@@]1(C)/C(=N/CCO)C2 | – | – | – | – | IC50 (Influenza A virus): 5.1 µM |
| CC1(C)[C@H]2CC[C@]1(C)[C@H](OC(=O)CCN1CCOCC1)C2 | 305 | 8.5 | 320 | 36 | IC50 (Zaire ebolavirus; vero): Not Active; CC50 at 240 h [5]: 122 µM; IC50 (Marburgvirus [6]; vero): Not Active; IC50 (Influenza A virus): 12.2 µM |
| CN1CCN(CCC(=O)O[C@@H]2C[C@@H]3CC[C@@]2(C)C3(C)C)CC1 | 282 | 0.3 | 173 | 870 | IC50 (Zaire ebolavirus; vero): Not Active; CC50 at 240 h [5]: 61.4 µM; IC50 (Marburgvirus [6]; vero): Not Active; IC50 (Influenza A virus): 1.9 µM |
| CC1(C)[C@H]2CC[C@]1(C)[C@H](OC(=O)CCN1CCCCC1)C2 | – | – | 93 | – | CC50 (HEK-293T): 290 µM; IC50 (Zaire ebolavirus; vero, read-out: IC50): 47.5 µM; CC50 at 240 h [5]: 443 µM; IC50 (Marburgvirus [6]; vero, read-out: IC50): 3.7 µM; IC50 (Influenza A virus): 7.8 µM |
| CCN1CCN(CCC(=O)O[C@@H]2C[C@@H]3CC[C@@]2(C)C3(C)C)CC1 | 264 | 1.6 | 80.5 | – | IC50 (Zaire ebolavirus; vero): Not Active; CC50 at 240 h [5]: 19.2 µM; IC50 (Marburgvirus [6]; Orthomarburgvirus, Popp, Vero, 240 h, read-out: IC50): 17.8 µM |
| CCOC(=O)N1CCN(CC(=O)O[C@@H]2C[C@@H]3CC[C@@]2(C)C3(C)C)CC1 | 227 | 19.9 | 113 | 11 | – |
| CC1CCN(CCC(=O)N[C@@H]2C[C@H]3CC[C@]2(C)C3(C)C)CC1 | 93.6 | 2.6 | 93.6 | 36 | – |
| CC1CCN(CCC(=O)O[C@@H]2C[C@@H]3CC[C@@]2(C)C3(C)C)CC1 | – | 0.3 | – | – | CC50 (HEK-293T): 280 µM; IC50 (Zaire ebolavirus; Zaire ebolavirus, Vero, 240 h, read-out: IC50): 54.3 µM; CC50 (Vero): 69.3 µM; IC50 (Marburgvirus [6]; vero, read-out: IC50): 2.2 µM; IC50 (Influenza A virus): 15.3 µM |
| CC1(C)[C@H]2CC[C@]1(C)[C@H](OC(=O)CN1CCN(CCO)CC1)C2 | 296 | 13.9 | 394 | 21 | – |
| CC1(C)[C@H]2CC[C@]1(C)[C@H](OC(=O)CCN1CCCCCC1)C2 | 182 | 5.1 | 191 | 36 | – |
| CN1CCN(CC(=O)N[C@@H]2C[C@H]3CC[C@]2(C)C3(C)C)CC1 | 853 | 13.3 | 853 | 64 | – |
| CCOC(=O)N1CCN(CCCC(=O)O[C@@H]2C[C@@H]3CC[C@@]2(C)C3(C)C)CC1 | 60.4 | 2.6 | 49.1 | 23 | – |
| CCN(CC)CCC(=O)O[C@@H]1C[C@@H]2CC[C@@]1(C)C2(C)C | 327 | 12.4 | 411 | 26 | – |
| CC1CCN(CCCC(=O)N[C@@H]2C[C@H]3CC[C@]2(C)C3(C)C)CC1 | 142 | 3.4 | 142 | 41 | – |
| CCN1CCN(CCCC(=O)N[C@@H]2C[C@H]3CC[C@]2(C)C3(C)C)CC1 | 268 | 2.1 | 268 | 129 | – |
| CC1(C)[C@H]2CC[C@]1(C)[C@H](OC(=O)CN1CCN(Cc3ccccc3)CC1)C2 | 59.4 | 1.3 | 39.8 | 44 | – |
